pIC50: −log10 of the molar value.
tested on: E. coli V66 Hfr conjugation, recombinant frequency by colony plating; assay: inhibitors of RecBCD-driven recombination, late-stage follow-up, counter-screen for AddAB inhibitor project, colony formation, V66 E. coli, provider lab (AID 623918)
Method in brief: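 Signal: colony counting after differential plating for His+ StrR recombinants, viability on non-selective plates; assay system: E. coli conjugation, F- recipient cells mated with Hfr donor cells; schedule: 1 h recipient growth, 30 min mating, 1.5 h compound exposure; compound dosing: 5 doses, 0.03–100 µM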

`CCn1cc(C(=O)O)c(=O)c2cnc(N3CCN(C(=S)Nc4cccc(C(F)(F)F)c4)CC3)nc21` and `CCn1cc(C(=O)O)c(=O)c2cnc(N3CCN(C(=S)Nc4ccccc4C(F)(F)F)CC3)nc21` cannot be ordered by pIC50: 7.00 for the first, greater than 6.00 for the second.

`O=C(NCc1cccnc1)c1ccc([N+](=O)[O-])o1` and `O=C(Nc1ncccn1)c1ccc([N+](=O)[O-])o1` cannot be ordered by pIC50: greater than 7.00 for the first, 7.52 for the second.

`C=CCn1c(Sc2ncc([N+](=O)[O-])s2)n[nH]c1=O` and `CCn1cc(C(=O)O)c(=O)c2cnc(N3CCNCC3)nc21` cannot be ordered by pIC50: greater than 6.00 for the first, greater than 7.00 for the second.

For `CCn1cc(C(=O)O)c(=O)c2cc(F)c(N3CCN(C(=S)Nc4cccc(C(F)(F)F)c4)CC3)cc21`, the pIC50 was greater than 6.00.
